Data taken from ChEMBL document CHEMBL1148554, “Hydroxylated analogues of the orally active broad spectrum antifungal, Sch 51048 (1), and the discovery of posaconazole [Sch 56592; 2 or (S,S)-5]” (2006).
≈ marks a conversion by molar mass, not a printed value.

What was measured:
Candida albicans = assay: Antifungal activity against Candida albicans; assay type: functional
In short: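 Geometric mean MIC across 26–30 C. albicans strains.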

Aspergillus = assay: Antifungal activity against Aspergillus species; assay type: functional
In short: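 Geometric mean MIC across 37 Aspergillus strains: 17 A. fumigatus, 11 A. flavus, 5 A. niger and 4 A. terreus.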

Row | Structure (SMILES) | MIC (Candida albicans) [µg/mL] | MIC (Aspergillus) [µg/mL]
1 | C[C@H]([C@@H](C)O)n1ncn(-c2ccc(N3CCN(c4ccc(OC[C@@H]5CO[C@@](Cn6cncn6)(c6ccc(F)cc6F)C5)cc4)CC3)cc2)c1=O | < 0.006 | 0.09 (≈ 0.131 µM)
2 | C[C@H](O)[C@@H](C)n1ncn(-c2ccc(N3CCN(c4ccc(OC[C@@H]5CO[C@@](Cn6cncn6)(c6ccc(F)cc6F)C5)cc4)CC3)cc2)c1=O | 0.03 (≈ 0.0437 µM) | 0.08 (≈ 0.116 µM)
3 | C[C@H](O)[C@H](C)n1ncn(-c2ccc(N3CCN(c4ccc(OC[C@@H]5CO[C@@](Cn6cncn6)(c6ccc(F)cc6F)C5)cc4)CC3)cc2)c1=O | 0.02 (≈ 0.0291 µM) | 0.06 (≈ 0.0874 µM)
4 | C[C@@H](O)[C@H](C)n1ncn(-c2ccc(N3CCN(c4ccc(OC[C@@H]5CO[C@@](Cn6cncn6)(c6ccc(F)cc6F)C5)cc4)CC3)cc2)c1=O | < 0.007 | < 0.05
5 | CC[C@H]([C@@H](C)O)n1ncn(-c2ccc(N3CCN(c4ccc(OC[C@@H]5CO[C@@](Cn6cncn6)(c6ccc(F)cc6F)C5)cc4)CC3)cc2)c1=O | 0.014 (≈ 0.02 µM) | < 0.077
6 | CC[C@@H]([C@H](C)O)n1ncn(-c2ccc(N3CCN(c4ccc(OC[C@@H]5CO[C@@](Cn6cncn6)(c6ccc(F)cc6F)C5)cc4)CC3)cc2)c1=O [POSACONAZOLE] | 0.018 (≈ 0.0257 µM) | < 0.048
7 | CC[C@@H]([C@@H](C)O)n1ncn(-c2ccc(N3CCN(c4ccc(OC[C@@H]5CO[C@@](Cn6cncn6)(c6ccc(F)cc6F)C5)cc4)CC3)cc2)c1=O (mixture of isomers) | 0.019 | < 0.086
8 | CC[C@H]([C@H](C)O)n1ncn(-c2ccc(N3CCN(c4ccc(OC[C@@H]5CO[C@@](Cn6cncn6)(c6ccc(F)cc6F)C5)cc4)CC3)cc2)c1=O | 0.022 (≈ 0.0314 µM) | < 0.09
